Reference: ChEMBL document CHEMBL2040781, “Design, synthesis, and biological evaluation of chromone-based p38 MAP kinase inhibitors” (J Med Chem, 2011)
The source made the active and inactive calls. The calls are words filed in the database; no cut-off is given here.

Assays:
Type in all cases: cell-based
[1] = target: Dual specificity mitogen-activated protein kinase kinase 3 (Homo sapiens) (UniProt P46734); test: Inhibition of anisomycin-induced MKK3 phosphorylation in human MCF7 cells at 1 to 10 uM after 30 mins by SDS PAGE analysis
[2] = target: Dual specificity mitogen-activated protein kinase kinase 6 (Homo sapiens) (UniProt P52564); test: Inhibition of anisomycin-induced MKK6 phosphorylation in human MCF7 cells at 1 to 10 uM after 30 mins by SDS PAGE analysis
[3] = target: T1, Mitogen-activated protein kinase 14 (Homo sapiens, UniProt Q16539); test: Inhibition of anisomycin-induced p38alpha MAPK signalling in human MCF7 cells assessed as inhibition of ATF2 activation at 0.5 uM after 30 mins by SDS PAGE analysis
How it was run: (§1)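 MCF-7 cells were preincubated with the compound at the indicated doses for 30 min, then stimulated with 10 μg/mL anisomycin for another 30 min. Total cell lysates were resolved by SDS-PAGE and immunoblotted with antibodies against phosphorylated ATF2, p38 and HSP27, with tubulin as the loading control.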

[4] = target: T1, Mitogen-activated protein kinase 14; test: Inhibition of anisomycin-induced p38alpha MAPK signalling in human MCF7 cells assessed as inhibition of HSP27 activation at 10 uM after 30 mins by SDS PAGE analysis; how it was run: as §1
[5] = target: T1, Mitogen-activated protein kinase 14; test: Inhibition of anisomycin-induced p38alpha MAPK signalling in human MCF7 cells assessed as inhibition of HSP27 activation at 0.5 uM after 30 mins by SDS PAGE analysis; how it was run: as §1
[6] = target: T1, Mitogen-activated protein kinase 14; test: Inhibition of anisomycin-induced p38alpha MAPK signalling in human MCF7 cells assessed as inhibition of ATF2 activation at 10 uM after 30 mins by SDS PAGE analysis; how it was run: as §1

T1 sequence (Q16539 whole entry): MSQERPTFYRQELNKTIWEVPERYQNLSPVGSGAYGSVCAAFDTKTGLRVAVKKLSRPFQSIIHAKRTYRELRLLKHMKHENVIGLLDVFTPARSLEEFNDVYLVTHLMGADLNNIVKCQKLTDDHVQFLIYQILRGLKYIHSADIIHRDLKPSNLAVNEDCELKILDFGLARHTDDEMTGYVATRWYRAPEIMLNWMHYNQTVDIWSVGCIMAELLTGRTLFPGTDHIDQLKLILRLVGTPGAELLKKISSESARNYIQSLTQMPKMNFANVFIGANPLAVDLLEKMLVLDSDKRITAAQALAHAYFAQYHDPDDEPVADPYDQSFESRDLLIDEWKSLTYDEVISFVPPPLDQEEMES
Chain of Dual specificity mitogen-activated protein kinase kinase 6 (Homo sapiens) (P52564 whole entry): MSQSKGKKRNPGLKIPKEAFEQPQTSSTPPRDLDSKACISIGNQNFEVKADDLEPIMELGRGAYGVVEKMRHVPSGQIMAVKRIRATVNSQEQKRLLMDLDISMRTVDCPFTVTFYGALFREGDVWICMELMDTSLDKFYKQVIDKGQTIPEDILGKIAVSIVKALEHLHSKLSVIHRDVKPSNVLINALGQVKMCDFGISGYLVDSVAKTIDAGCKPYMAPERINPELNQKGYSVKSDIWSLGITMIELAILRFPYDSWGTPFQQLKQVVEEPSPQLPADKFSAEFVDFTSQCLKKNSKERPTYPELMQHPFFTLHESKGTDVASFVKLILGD
Chain of Dual specificity mitogen-activated protein kinase kinase 3 (Homo sapiens) (P46734 whole entry): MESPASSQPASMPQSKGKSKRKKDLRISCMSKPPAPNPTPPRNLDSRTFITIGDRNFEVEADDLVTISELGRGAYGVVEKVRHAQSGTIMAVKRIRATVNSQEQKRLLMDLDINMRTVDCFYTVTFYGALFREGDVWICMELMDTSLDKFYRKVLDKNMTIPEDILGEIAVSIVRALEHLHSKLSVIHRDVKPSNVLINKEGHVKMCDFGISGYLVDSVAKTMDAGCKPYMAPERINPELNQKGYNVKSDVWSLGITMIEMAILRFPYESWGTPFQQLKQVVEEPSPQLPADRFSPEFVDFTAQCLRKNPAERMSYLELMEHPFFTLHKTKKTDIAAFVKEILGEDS

inhibition [1]: inactive
inhibition [2]: inactive
inhibition [3]: Active
Imax [4]: Active
inhibition [5]: Active
Imax [6]: Active
SMILES: O=c1c(-c2ccc(F)cc2)c(-c2ccnc(NC3CCCCC3)c2)oc2ccccc12
